From paper PMC8208316 (Chemical Science, 2021)
“And” between values parts separate entries of the source, which are not always exact repeats. Equal entries are not always repeated. Each block holds one compound with its values, some of them ahead of it.

Legend:
[1] = Kinetics of RSSH release; assay type: physicochemical; conditions: for half-life at 100 µM: phosphate buffered saline with MMTS (1 mM) as RSSH trap, pH 7.4; for phenol byproduct 4a–f yield: precursor 100 μM, MMTS 1 mM, pH 7.4 PBS containing DTPA, HPLC
Outline: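 Test compound (100 μM) incubated at 37 °C with MMTS (1 mM) as RSSH trap in PBS (pH 7.4, 100 mM) containing DTPA (100 μM). Timed aliquots quenched with 0.1% formic acid and analysed by HPLC: precursor at 240 nm, phenol at 275 nm. First-order rate constants from single-exponential fits; average of three experiments.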

[2] = Decomposition of precursors in the presence of thiol; assay type: physicochemical
[3] = COS release in the presence of thiols by membrane inlet mass-spectrometry; assay type: physicochemical; conditions: 50 μM precursor, NAC 0.25 mM, PBS pH 7.4, 37 °C
[4] = test system: H9c2 cardiac myoblasts; assay: Protection from H2O2-mediated oxidative stress, CCK-8 viability assay; assay type: cell-based, rat
[5] = test system: H9c2 cardiac myoblasts; assay: Protection from H2O2-mediated oxidative stress, Sytox green viability assay; assay type: cell-based, rat; conditions: pretreatment 4 and 8 h, then H2O2 200 μM
[6] = test system: H9c2 cardiac myoblasts; assay: Intracellular sulfane sulfur detection using the SSP4 probe; assay type: cell-based, rat
Outline: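 H9c2 cells loaded with SSP4 (20 μM) plus CTAB (500 μM) for 20 min, then washed with serum-free medium. Test compound added at 0–200 μM. Plate-reader fluorescence (ex 482 nm, em 515 nm) read at set times over 3 h and normalised to the 0 μM value at each time. Mean ± SEM, n = 3 per group, three independent experiments.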

[7] = 10 equiv. MMTS, PBS pH 7.4, 100 mM, 37 °C

k, disappearance of precursor (first-order) [1, 7]: 0.00539 min⁻¹
k, formation of phenol (first-order) [1, 7]: 0.00533 min⁻¹
half-life at 100 µM [1]: 2.15 ± 0.0333 h
phenol byproduct 4a–f yield ([1]; 37 °C): 92% and 92 ± 2%
formation of byproduct 9a (indication of RSSH yield) ([2]; 5 equiv. N-acetylcysteine methyl ester): 53%
COS production with respect to precursor 13 [3]: approximately 20%
SMILES: COC(=O)C(NC(C)=O)C(C)(C)SSC(=O)Oc1ccccc1 (stereo not drawn) [1a]
protection against H2O2-mediated toxicity (cell viability, CCK-8) ([4]; pretreatment 5 μM for 8 h, then H2O2 200 μM): shows protection
protection against H2O2-mediated toxicity (cell viability, CCK-8) ([4]; pretreatment 4 h (0–50 μM), then H2O2 200 μM 2 h): dose-dependent decrease of H2O2-induced toxicity
protection against H2O2-mediated toxicity (Sytox) [5]: consistently shows protective effects
SSP4 fluorescence signal (intracellular sulfane sulfur) ([6]; 50 μM): did not observe a significant increase
SSP4 fluorescence intensity (intracellular sulfane sulfur) ([6]; 100 and 200 μM, over 3 h): dose-dependent increases in fluorescence intensity

half-life at 100 µM [1]: 2.45 ± 0.0333 h
phenol byproduct 4a–f yield ([1]; 37 °C): 92 ± 1%
SMILES: COC(=O)C(NC(C)=O)C(C)(C)SSC(=O)Oc1ccc(OC)cc1 (stereo not drawn) [1c]

half-life at 100 µM [1]: 1.6 ± 0.05 h
phenol byproduct 4a–f yield ([1]; 37 °C): 96 ± 6%
SMILES: COC(=O)C(NC(C)=O)C(C)(C)SSC(=O)Oc1ccc(F)cc1 (stereo not drawn) [1d]

half-life at 100 µM [1]: 0.467 ± 0.0167 h
phenol byproduct 4a–f yield ([1]; 37 °C): 97 ± 2%
SMILES: COC(=O)C(NC(C)=O)C(C)(C)SSC(=O)Oc1ccc(C#N)cc1 (stereo not drawn) [1f]

half-life at 100 µM [1]: 2.28 ± 0.0667 h
phenol byproduct 4a–f yield ([1]; 37 °C): 93 ± 4%
SMILES: COC(=O)C(NC(C)=O)C(C)(C)SSC(=O)Oc1ccc(C)cc1 (stereo not drawn) [1b]

The next lines start with the compound.

SMILES: Oc1ccccc1 [phenol, reference compound]
protection against H2O2-mediated toxicity (cell viability, CCK-8) ([4]; 50 μM for 4 and 8 h, then H2O2 200 μM 2 h): no protective effect

SMILES: COC(=O)C(NC(C)=O)C(C)(C)SSC(=O)OCc1ccccc1 (stereo not drawn) [compound 8]
half-life at 100 µM [1]: 37.2 ± 1.57 h
decomposition rate in the presence of thiol with respect to 1a ([2]; in the presence of thiol): about six times slower
COS generation in the presence of NAC (comparison) [3]: slower COS generation

SMILES: COC(=O)C(CSSSCC(NC(C)=O)C(=O)OC)NC(C)=O [N-Ac-OMe-Cys-(S)3, N-acetyl O-methyl cysteine trisulfide, reference compound]
SSP4 fluorescence signal in H9c2 cells compared with 1a [6]: higher fluorescence signal
